Test results: ChEMBL document CHEMBL3593162, “Novel 9-Alkyl- and 9-Alkylidene-Substituted 1α,25-Dihydroxyvitamin D3 Analogues: Synthesis and Biological Examinations” (J Med Chem, 2015)

How the values were obtained:
HL-60 [1] = assay: Induction of differentiation of human HL60 promyelocytes to monocytes after 4 days by nitro blue tetrazolium reduction assay; type: functional; details: for EC50: Homo sapiens, HL-60, 96 h, read-out: ED50 (the source's name)
In short: (§1)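 HL-60 cells grown in RPMI-1640 with 10% FBS at 37 °C, 5% CO2, plated at 1.2 × 10^5 cells/plate. Dosed in duplicate 18 h after plating (final ethanol <0.2%). After 4 days, NBT reduction read by counting 200 cells for formazan deposits. ED50 is the concentration giving 50% maturation, from dose-response curves; repeated 2 to 3 times, mean reported. Ratio = ED50 of 1α,25-(OH)2D3 / ED50 of analogue.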

[2] = Induction of transcriptional activity in rat ROS 17/2.8 cells after 16 hrs by 24-hydroxylase luciferase reporter gene assay; type: functional; details: for EC50: Rattus norvegicus, 16 h, read-out: ED50 (the source's name)
In short: (§2)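 ROS 17/2.8 cells stably transfected with 24-hydroxylase promoter–luciferase reporter, dosed over a range of concentrations. Harvested 16 h after dosing; luciferase read on a luminometer. ED50 is the concentration raising luciferase activity by 50%, from dose-response curves. Ratio = ED50 of 1α,25-(OH)2D3 / ED50 of analogue.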

Rattus norvegicus [3] = assay: Induction of bone calcium mobilization into serum of Sprague-Dawley rat assessed as serum calcium level at 87 pmol, ip administered 4 doses at 24 hrs interval measured 24 hrs post last dose (reference value: 4.9 mg/dL); type: functional
In short: (§3)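 Group-housed rats on Diet 11 (0.47% Ca) + AEK oil for 1 week, then 0.02% Ca for 3 weeks, then 0.47% Ca for 1 week, then 2 weeks on 0.02% Ca. Dosing in the final week: four ip doses about 24 h apart. Blood taken from the severed neck 24 h after the last dose; serum calcium measured as the bone calcium mobilization index.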

Rattus norvegicus [4] = assay: Induction of bone calcium mobilization into serum of Sprague-Dawley rat assessed as serum calcium level at 780 pmol, ip administered 4 doses at 24 hrs interval measured 24 hrs post last dose (reference value: 4.9 mg/dL); type: functional; in short: as §3
Rattus norvegicus [5] = assay: Induction of bone calcium mobilization into serum of Sprague-Dawley rat assessed as total serum calcium level at 260 pmol, ip administered 4 doses at 24 hrs interval measured 24 hrs post last dose (reference value: 4.5 mg/dL); type: functional; in short: as §3
Vitamin D3 receptor = molecular target: T1, Vitamin D3 receptor (Rattus norvegicus, UniProt P13053); assay: Displacement of [3H]-1alpha25-(OH)2D3 from full length recombinant rat vitamin D receptor by scintillation counting analysis
T1 sequence (P13053 whole entry): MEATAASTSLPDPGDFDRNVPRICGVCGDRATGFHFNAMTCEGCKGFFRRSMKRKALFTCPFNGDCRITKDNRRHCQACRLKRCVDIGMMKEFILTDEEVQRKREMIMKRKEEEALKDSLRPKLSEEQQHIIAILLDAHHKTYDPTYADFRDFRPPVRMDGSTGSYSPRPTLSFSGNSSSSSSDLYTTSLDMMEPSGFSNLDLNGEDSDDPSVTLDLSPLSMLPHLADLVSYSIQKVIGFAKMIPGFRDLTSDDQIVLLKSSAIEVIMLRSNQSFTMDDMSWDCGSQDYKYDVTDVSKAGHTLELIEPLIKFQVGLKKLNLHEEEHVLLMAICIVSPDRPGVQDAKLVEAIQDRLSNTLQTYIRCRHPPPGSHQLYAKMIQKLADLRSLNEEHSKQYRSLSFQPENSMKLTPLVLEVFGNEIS
In short: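 [3H]-1α,25(OH)2D3 at 1 nM final plus unlabeled ligand (ethanol ≤10%), incubated overnight on ice. Bound ligand captured on hydroxylapatite, washed with Tris–EDTA/0.5% Triton X-100, scintillation counted. Ki from dose-response curves using Kd 0.2 nM; duplicates on two to three occasions.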

[6] = molecular target: T2, Vitamin D3 receptor (Rattus norvegicus) (UniProt P13053); assay: Potency index, ratio of 1alpha,25-(OH)2D3 Ki to compound Ki for full length recombinant rat vitamin D receptor
T2 sequence (whole entry): T1 sequence (P13053 whole entry)

HL-60 [7] = assay: Potency index, ratio of 1alpha,25-(OH)2D3 ED50 to compound ED50 for induction of differentiation of human HL60 promyelocytes to monocytes; type: functional; in short: as §1
[8] = Potency index, ratio of 1alpha,25-(OH)2D3 ED50 to compound ED50 for induction of transcriptional activity in rat ROS 17/2.8 cells; type: functional; in short: as §2
Rattus norvegicus [9] = assay: Induction of bone calcium mobilization into serum of Sprague-Dawley rat assessed as total serum calcium level at 7020 pmol, ip administered 4 doses at 24 hrs interval measured 24 hrs post last dose (reference value: 4.5 mg/dL); type: functional; in short: as §3
Rattus norvegicus [10] = assay: Induction of bone calcium mobilization into serum of Sprague-Dawley rat assessed as total serum calcium level at 35100 pmol, ip administered 4 doses at 24 hrs interval measured 24 hrs post last dose (reference value: 4.5 mg/dL); type: functional; in short: as §3
Rattus norvegicus [11] = assay: Induction of intestinal calcium transport in Sprague-Dawley rat assessed as ratio of serosal calcium to mucosal calcium level at 7020 pmol, ip administered 4 doses at 24 hrs interval measured 24 hrs post last dose by everted gut sac method (reference value: 4.3); type: functional
Rattus norvegicus [12] = assay: Induction of intestinal calcium transport in Sprague-Dawley rat assessed as ratio of serosal calcium to mucosal calcium level at 35100 pmol, ip administered 4 doses at 24 hrs interval measured 24 hrs post last dose by everted gut sac method (reference value: 4.3); type: functional
Rattus norvegicus [13] = assay: Induction of bone calcium mobilization into serum of Sprague-Dawley rat assessed as total serum calcium level at 105300 pmol, ip administered 4 doses at 24 hrs interval measured 24 hrs post last dose (reference value: 4.5 mg/dL); type: functional; in short: as §3
Rattus norvegicus [14] = assay: Induction of intestinal calcium transport in Sprague-Dawley rat assessed as ratio of serosal calcium to mucosal calcium level at 105300 pmol, ip administered 4 doses at 24 hrs interval measured 24 hrs post last dose by everted gut sac method (reference value: 4.3); type: functional
Rattus norvegicus [15] = assay: Induction of bone calcium mobilization into serum of Sprague-Dawley rat assessed as serum calcium level at 7020 pmol, ip administered 4 doses at 24 hrs interval measured 24 hrs post last dose (reference value: 4.9 mg/dL); type: functional; in short: as §3
Rattus norvegicus [16] = assay: Induction of bone calcium mobilization into serum of Sprague-Dawley rat assessed as serum calcium level at 35100 pmol, ip administered 4 doses at 24 hrs interval measured 24 hrs post last dose (reference value: 4.9 mg/dL); type: functional; in short: as §3
Rattus norvegicus [17] = assay: Induction of intestinal calcium transport in Sprague-Dawley rat assessed as ratio of serosal calcium to mucosal calcium level at 780 pmol, ip administered 4 doses at 24 hrs interval measured 24 hrs post last dose by everted gut sac method (reference value: 4.1); type: functional
Rattus norvegicus [18] = assay: Induction of intestinal calcium transport in Sprague-Dawley rat assessed as ratio of serosal calcium to mucosal calcium level at 7020 pmol, ip administered 4 doses at 24 hrs interval measured 24 hrs post last dose by everted gut sac method (reference value: 4.1); type: functional
Rattus norvegicus [19] = assay: Induction of intestinal calcium transport in Sprague-Dawley rat assessed as ratio of serosal calcium to mucosal calcium level at 35100 pmol, ip administered 4 doses at 24 hrs interval measured 24 hrs post last dose by everted gut sac method (reference value: 4.1); type: functional

Ki (Vitamin D3 receptor) [µM] | Ratio Ki [6] | EC50 (HL-60 [1]) [µM] | Compound | ED50 (HL-60 [1]) | ED50 [2] | Ratio ED50 (HL-60 [7]) | Ratio ED50 [8] | Activity (Rattus norvegicus [9]) [mg/dL] | Ratio (Rattus norvegicus [11]) | further results
– | – | – | C=C1/C(=C\C=C2/CCC[C@]3(C)[C@@H]([C@H](C)CCCC(C)(C)O)CC[C@@H]23)C[C@@H](O)C[C@@H]1O [CALCITRIOL] | 2 ×10⁻⁹ M | 3 ×10⁻¹⁰ M | – | – | – | – | Activity (Rattus norvegicus [3]): 6.2 mg/dL; Activity (Rattus norvegicus [4]): 7.3 mg/dL; Activity (Rattus norvegicus [5]): 5.6 mg/dL
0.02 | 0.005 | 1 | C=C1CC[C@]2(C)[C@@H]([C@H](C)CCCC(C)(C)O)CC[C@H]2/C1=C/C=C1C[C@@H](O)C[C@H](O)C1 | – | 5 ×10⁻⁸ M | 0.002 | 0.006 | 4.3 | 5.3 | Activity (Rattus norvegicus [10]): 4.4 mg/dL; Ratio (Rattus norvegicus [12]): 4.6
> 10 | < 1e-05 | 10 | C/C=C1\CC[C@]2(C)[C@@H]([C@H](C)CCCC(C)(C)O)CC[C@H]2\C1=C\C=C1C[C@@H](O)C[C@H](O)C1 | – | – | 0.0001 | 0.0001 | 4.6 | 6.6 | EC50 [2]: 1 µM; Activity (Rattus norvegicus [13]): 4.5 mg/dL; Ratio (Rattus norvegicus [14]): 7.3
0.02 | 0.005 | – | C=C1/C(=C\C=C2/[C@H](C)CC[C@]3(C)[C@@H]([C@H](C)CCCC(C)(C)O)CC[C@@H]23)C[C@@H](O)C[C@@H]1O | 5 ×10⁻⁶ M | 5 ×10⁻⁸ M | 0.0001 | 0.006 | 4.3 | 7.9 | Activity (Rattus norvegicus [10]): 4.6 mg/dL; Ratio (Rattus norvegicus [12]): 6.2
> 10 | < 1e-05 | 10 | C=C1CC[C@]2(C)[C@@H]([C@H](C)CCCC(C)(C)O)CC[C@H]2/C1=C/C=C1/C[C@@H](O)C[C@H](O)[C@H]1C | – | – | 0.0001 | 0.0001 | – | – | EC50 [2]: 1 µM
> 10 | < 1e-05 | 10 | C=C1CC[C@]2(C)[C@@H]([C@H](C)CCCC(C)(C)O)CC[C@H]2/C1=C/C=C1/C[C@@H](O)C[C@H](O)[C@@H]1C | – | 9 ×10⁻⁸ M | 0.0001 | 0.003 | – | – | –
0.0002 | 0.5 | – | C[C@H](CCCC(C)(C)O)[C@H]1CC[C@H]2/C(=C/C=C3C[C@@H](O)C[C@H](O)C3)[C@@H](C)CC[C@]12C | 9 ×10⁻⁹ M | 3 ×10⁻¹⁰ M | 0.2 | 1 | – | – | Activity (Rattus norvegicus [4]): 4.8 mg/dL; Activity (Rattus norvegicus [15]): 4.5 mg/dL; Activity (Rattus norvegicus [16]): 5.4 mg/dL; Ratio (Rattus norvegicus [17]): 5; Ratio (Rattus norvegicus [18]): 10.1; Ratio (Rattus norvegicus [19]): 8.8
